Data from ChEMBL document CHEMBL5653631, “A Potent and Selective ULK1 Inhibitor Suppresses Autophagy and Sensitizes Cancer Cells to Nutrient Stress” (iScience, 2018).

Experiments:
[1] = target: Tyrosine-protein kinase CSK (Homo sapiens) (UniProt P41240); assay: Inhibition of human recombinant CSK at 40 nM in presence of ATP by radiometric assay relative to control
[2] = target: T1, Ephrin type-A receptor 1 (Homo sapiens) (UniProt P21709); assay: Inhibition of human recombinant EphA1 at 15 nM related to control ULK1
T1 sequence (whole entry): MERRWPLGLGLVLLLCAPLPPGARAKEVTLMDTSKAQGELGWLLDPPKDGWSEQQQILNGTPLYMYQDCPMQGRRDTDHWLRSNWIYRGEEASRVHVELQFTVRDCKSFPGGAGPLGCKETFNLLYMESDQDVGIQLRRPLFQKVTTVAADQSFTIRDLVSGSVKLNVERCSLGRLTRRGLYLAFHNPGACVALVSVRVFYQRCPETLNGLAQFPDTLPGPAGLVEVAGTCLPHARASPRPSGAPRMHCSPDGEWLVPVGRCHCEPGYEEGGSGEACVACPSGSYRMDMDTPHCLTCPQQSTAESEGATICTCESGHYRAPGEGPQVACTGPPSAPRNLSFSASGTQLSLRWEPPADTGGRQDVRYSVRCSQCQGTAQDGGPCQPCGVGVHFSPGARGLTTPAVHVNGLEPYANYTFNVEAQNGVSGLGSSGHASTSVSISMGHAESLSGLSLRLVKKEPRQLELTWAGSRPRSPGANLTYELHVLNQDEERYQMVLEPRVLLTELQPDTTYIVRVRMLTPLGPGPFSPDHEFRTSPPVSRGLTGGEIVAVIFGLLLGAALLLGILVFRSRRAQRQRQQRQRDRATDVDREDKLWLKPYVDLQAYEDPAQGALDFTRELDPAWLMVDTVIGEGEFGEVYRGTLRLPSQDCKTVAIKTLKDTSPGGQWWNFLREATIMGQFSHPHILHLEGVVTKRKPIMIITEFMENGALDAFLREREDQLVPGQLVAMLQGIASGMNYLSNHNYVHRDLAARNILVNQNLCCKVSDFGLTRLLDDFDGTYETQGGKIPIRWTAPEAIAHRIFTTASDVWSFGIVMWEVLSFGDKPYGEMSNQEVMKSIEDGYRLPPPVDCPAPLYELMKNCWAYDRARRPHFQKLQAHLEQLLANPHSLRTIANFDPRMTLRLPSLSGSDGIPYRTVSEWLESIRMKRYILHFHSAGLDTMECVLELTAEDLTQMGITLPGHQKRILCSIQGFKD

[3] = target: T2, Serine/threonine-protein kinase TAO2 (Homo sapiens) (UniProt Q9UL54); assay: Inhibition of human recombinant TAO2 at 15 nM in presence of ATP by radiometric assay relative to control
T2 sequence (whole entry): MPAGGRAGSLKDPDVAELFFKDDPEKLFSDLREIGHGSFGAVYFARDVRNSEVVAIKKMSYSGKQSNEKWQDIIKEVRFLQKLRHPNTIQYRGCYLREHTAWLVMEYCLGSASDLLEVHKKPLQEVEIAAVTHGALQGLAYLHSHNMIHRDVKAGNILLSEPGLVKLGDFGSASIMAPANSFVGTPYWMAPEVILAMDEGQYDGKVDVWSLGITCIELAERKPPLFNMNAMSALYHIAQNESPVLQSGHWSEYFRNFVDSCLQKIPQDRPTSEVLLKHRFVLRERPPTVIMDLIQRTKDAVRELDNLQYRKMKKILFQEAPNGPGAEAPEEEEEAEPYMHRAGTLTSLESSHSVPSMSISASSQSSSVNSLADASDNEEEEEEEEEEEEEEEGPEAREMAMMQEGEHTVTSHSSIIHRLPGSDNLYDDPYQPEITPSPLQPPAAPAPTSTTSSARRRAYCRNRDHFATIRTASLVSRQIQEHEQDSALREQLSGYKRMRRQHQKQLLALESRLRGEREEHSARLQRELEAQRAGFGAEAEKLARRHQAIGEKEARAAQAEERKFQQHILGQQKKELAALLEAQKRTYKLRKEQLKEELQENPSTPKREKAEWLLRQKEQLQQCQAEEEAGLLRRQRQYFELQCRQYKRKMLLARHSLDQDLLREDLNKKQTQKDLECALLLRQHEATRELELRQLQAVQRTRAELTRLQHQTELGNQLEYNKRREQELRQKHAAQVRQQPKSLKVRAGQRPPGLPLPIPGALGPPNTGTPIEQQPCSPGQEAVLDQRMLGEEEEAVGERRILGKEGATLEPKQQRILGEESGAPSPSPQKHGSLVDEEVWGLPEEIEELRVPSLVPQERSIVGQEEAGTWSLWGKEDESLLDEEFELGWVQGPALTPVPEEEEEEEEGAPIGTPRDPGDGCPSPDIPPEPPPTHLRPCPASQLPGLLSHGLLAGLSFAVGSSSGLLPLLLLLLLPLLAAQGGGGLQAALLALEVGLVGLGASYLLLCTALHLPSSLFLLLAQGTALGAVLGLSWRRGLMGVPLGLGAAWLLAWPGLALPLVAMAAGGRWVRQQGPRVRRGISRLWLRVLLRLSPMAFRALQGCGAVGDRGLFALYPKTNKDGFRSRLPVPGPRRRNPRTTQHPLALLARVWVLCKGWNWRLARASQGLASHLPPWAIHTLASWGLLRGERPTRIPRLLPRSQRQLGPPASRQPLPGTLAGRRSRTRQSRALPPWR

[4] = target: Serine/threonine-protein kinase N2 (Homo sapiens) (UniProt Q16513); assay: Inhibition of human recombinant PKN2 at 15 nM related to control ULK1
[5] = target: Serine/threonine-protein kinase ATR (Homo sapiens) (UniProt Q13535); assay: Inhibition of human recombinant ATR at 15 nM in presence of ATP by radiometric assay relative to control
Sequence of Serine/threonine-protein kinase ATR (Homo sapiens) (Q13535 whole entry, looked up): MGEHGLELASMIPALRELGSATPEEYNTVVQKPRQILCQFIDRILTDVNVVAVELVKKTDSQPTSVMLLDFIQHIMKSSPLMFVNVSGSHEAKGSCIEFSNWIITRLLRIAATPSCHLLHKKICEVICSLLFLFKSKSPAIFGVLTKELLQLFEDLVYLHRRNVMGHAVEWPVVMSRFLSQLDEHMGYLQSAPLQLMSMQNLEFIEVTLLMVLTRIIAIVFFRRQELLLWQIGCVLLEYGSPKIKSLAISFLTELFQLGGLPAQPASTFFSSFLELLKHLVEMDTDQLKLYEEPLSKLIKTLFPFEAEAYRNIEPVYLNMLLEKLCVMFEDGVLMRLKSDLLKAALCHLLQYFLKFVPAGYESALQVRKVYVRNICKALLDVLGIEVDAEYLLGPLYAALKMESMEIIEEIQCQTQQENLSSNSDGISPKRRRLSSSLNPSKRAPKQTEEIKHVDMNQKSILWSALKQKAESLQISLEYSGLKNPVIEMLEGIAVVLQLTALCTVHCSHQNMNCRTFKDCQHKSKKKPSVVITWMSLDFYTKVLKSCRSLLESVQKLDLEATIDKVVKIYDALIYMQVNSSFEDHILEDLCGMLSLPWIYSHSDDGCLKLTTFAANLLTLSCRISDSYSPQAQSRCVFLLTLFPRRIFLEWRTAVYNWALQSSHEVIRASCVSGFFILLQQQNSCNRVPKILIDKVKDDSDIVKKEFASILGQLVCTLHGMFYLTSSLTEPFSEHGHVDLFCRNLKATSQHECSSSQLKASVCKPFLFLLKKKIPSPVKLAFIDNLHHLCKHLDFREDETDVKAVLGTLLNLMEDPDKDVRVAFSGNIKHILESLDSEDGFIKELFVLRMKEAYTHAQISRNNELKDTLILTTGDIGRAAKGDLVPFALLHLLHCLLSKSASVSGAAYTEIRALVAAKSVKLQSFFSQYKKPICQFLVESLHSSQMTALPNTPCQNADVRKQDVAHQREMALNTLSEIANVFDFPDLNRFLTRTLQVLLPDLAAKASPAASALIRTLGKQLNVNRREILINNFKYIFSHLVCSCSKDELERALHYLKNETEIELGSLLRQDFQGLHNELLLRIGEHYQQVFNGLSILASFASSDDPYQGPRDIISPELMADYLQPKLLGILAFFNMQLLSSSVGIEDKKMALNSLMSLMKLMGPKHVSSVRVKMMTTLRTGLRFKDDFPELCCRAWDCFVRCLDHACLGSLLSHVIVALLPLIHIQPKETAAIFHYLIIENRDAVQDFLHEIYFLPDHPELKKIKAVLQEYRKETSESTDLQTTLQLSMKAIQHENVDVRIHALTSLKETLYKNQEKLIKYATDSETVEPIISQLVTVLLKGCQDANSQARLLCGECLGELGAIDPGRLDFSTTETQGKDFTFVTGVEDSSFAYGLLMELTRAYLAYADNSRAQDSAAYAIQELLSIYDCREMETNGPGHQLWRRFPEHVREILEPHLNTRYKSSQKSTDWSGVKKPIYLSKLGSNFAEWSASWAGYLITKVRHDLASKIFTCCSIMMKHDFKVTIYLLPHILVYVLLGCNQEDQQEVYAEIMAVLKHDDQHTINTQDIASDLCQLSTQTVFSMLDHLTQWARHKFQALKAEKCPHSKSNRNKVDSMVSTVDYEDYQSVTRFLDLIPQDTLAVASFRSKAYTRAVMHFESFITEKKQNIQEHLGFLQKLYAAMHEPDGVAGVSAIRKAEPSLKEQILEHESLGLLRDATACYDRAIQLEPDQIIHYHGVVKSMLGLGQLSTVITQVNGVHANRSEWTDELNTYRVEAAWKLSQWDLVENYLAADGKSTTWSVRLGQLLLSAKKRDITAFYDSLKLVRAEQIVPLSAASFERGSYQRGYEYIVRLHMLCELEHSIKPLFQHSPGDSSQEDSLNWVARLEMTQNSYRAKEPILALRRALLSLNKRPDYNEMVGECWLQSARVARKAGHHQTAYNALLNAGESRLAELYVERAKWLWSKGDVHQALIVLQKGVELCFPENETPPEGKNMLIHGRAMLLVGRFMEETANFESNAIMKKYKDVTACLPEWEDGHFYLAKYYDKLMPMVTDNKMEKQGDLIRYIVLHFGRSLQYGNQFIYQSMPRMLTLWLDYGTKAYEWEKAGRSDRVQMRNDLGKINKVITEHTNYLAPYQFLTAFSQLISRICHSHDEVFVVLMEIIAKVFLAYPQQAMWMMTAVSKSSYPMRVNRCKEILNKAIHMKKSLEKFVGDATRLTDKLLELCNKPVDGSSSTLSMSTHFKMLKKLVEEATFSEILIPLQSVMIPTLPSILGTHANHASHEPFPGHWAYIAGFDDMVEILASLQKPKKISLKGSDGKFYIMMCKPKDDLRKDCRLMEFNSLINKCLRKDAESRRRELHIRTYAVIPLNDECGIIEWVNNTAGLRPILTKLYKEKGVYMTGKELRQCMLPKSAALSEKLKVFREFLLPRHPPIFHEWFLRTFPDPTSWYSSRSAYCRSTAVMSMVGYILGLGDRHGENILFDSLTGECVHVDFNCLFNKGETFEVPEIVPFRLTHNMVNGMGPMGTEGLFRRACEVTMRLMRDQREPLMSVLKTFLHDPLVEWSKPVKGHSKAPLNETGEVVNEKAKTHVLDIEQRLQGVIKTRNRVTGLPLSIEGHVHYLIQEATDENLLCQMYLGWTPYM
Procedure, shortened: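 Panel of 327 recombinant human kinases, each assayed in vitro by radiometric activity assay in duplicate at a single inhibitor concentration per compound, chosen with reference to its ULK1 inhibition. Activity remaining was expressed as percent of vehicle control, and percent inhibition was calculated as 100 minus percent activity remaining.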

[6] = target: Tyrosine-protein kinase Blk (Homo sapiens) (UniProt P51451); assay: Inhibition of human recombinant BLK at 500 nM in presence of ATP by radiometric assay relative to control
Procedure, shortened: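 Part of a radiometric in vitro activity panel of 327 recombinant human kinases. Each kinase was tested in duplicate at one inhibitor concentration. Activity remaining was expressed as a percentage of the vehicle control, and percent inhibition was taken as 100 minus that value.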

[7] = target: PAS domain-containing serine/threonine-protein kinase (Homo sapiens) (UniProt Q96RG2); assay: Inhibition of human recombinant PASK at 500 nM in presence of ATP by radiometric assay relative to control
[8] = target: Ephrin type-A receptor 7 (Homo sapiens) (UniProt Q15375); assay: Inhibition of human recombinant EphA7 at 500 nM related to control ULK1
Sequence of Ephrin type-A receptor 7 (Homo sapiens) (Q15375 28-998 limits assumed): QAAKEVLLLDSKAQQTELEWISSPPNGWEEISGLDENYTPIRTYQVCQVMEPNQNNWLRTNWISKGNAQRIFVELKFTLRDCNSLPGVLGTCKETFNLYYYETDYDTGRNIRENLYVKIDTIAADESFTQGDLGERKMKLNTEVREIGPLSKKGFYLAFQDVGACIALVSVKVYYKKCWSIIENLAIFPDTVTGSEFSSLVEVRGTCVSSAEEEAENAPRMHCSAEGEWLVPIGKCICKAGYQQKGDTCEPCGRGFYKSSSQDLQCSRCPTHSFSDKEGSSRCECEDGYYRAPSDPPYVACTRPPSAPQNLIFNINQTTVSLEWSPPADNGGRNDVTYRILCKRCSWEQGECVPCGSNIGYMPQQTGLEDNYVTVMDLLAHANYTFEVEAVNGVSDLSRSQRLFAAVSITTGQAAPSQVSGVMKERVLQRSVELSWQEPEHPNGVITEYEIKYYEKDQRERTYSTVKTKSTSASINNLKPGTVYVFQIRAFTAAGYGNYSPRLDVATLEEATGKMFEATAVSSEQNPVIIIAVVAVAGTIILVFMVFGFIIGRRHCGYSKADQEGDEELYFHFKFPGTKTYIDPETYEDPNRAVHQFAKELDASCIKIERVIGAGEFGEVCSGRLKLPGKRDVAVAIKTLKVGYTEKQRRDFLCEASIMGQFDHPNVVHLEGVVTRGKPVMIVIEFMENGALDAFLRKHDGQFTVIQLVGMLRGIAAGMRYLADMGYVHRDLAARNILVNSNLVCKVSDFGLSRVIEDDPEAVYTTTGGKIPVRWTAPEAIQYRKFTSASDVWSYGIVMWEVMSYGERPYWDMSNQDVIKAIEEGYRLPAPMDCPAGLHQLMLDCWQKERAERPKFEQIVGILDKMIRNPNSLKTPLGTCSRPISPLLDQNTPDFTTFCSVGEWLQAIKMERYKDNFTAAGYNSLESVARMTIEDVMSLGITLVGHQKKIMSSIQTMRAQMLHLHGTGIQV

[9] = target: Serine/threonine-protein kinase PLK1 (Homo sapiens) (UniProt P53350); assay: Inhibition of human recombinant PLK1 at 500 nM in presence of ATP by radiometric assay relative to control
Sequence of Serine/threonine-protein kinase PLK1 (Homo sapiens) (P53350 whole entry): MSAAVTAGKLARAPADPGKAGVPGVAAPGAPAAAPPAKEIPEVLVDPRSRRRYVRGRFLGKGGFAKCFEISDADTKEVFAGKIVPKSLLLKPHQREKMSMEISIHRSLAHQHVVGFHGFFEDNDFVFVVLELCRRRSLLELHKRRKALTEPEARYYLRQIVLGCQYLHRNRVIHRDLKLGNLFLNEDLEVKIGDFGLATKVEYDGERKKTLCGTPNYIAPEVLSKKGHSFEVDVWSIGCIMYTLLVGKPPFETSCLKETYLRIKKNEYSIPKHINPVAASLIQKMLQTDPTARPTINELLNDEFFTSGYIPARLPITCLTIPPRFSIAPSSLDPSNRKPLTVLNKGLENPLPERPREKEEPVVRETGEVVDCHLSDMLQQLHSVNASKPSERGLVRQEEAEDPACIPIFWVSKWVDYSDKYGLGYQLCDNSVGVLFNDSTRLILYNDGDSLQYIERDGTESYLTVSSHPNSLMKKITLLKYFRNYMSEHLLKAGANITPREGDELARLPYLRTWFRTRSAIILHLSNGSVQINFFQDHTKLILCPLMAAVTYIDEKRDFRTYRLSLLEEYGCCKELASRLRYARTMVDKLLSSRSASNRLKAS

Sequence of Tyrosine-protein kinase CSK (Homo sapiens) (P41240 2-450 limits assumed): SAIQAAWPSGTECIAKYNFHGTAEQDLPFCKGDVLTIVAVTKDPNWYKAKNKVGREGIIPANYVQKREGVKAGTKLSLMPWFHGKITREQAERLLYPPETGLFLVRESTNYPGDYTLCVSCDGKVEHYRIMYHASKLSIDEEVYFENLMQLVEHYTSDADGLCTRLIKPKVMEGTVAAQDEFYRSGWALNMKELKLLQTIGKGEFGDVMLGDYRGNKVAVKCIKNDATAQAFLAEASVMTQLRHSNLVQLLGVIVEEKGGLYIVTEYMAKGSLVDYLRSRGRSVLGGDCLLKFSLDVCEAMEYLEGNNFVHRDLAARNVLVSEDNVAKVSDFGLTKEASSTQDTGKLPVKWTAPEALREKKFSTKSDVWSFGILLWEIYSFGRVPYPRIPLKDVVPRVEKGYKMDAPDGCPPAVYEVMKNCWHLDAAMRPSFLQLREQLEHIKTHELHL

O=C(N[C@@H](C1CC1)C(F)(F)F)c1cc(-c2cnn3cc(-c4ccc(F)cc4)cnc23)cs1
inhibition [1]: 0%

CC(C)[C@H](NC(=O)c1cc(-c2cnn3cc(-c4ccc(OCCN5CCCCC5)cc4)cnc23)cs1)C(F)(F)F
fold change (FC) [2]: 0 | inhibition [3]: 0% | fold change (FC) [4]: 0 | inhibition [5]: 4%

CNC(=O)c1ccccc1Oc1nc(Nc2cc(OC)c(OC)c(OC)c2)ncc1Br
inhibition [6]: 29% | inhibition [7]: 10% | fold change (FC) [8]: 0 | inhibition [9]: 0%
